The values below come from ChEMBL document CHEMBL3792375, “Strategies for improving the solubility and metabolic stability of griseofulvin analogues” (Eur J Med Chem, 2016).

Converted amounts (≈) assume the structure as drawn.

One series relates to U2OS. Description: Cytotoxicity against human U2OS cells assessed as reduction in cell viability after 72 hrs by celltiter Glo assay. The series is classed as functional, cell-based. In outline:
(§1)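 Antiproliferative IC50 was determined against viable cells using a luminescent ATP read-out.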

The nature of series [1]: Thermodynamic solubility in PBS buffer at 1 mg after 12 hrs by HPLC analysis. The conditions noted are these: read-out: Therm_solubility. In kind it is physicochemical. In outline:
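Solubility was measured in PBS, with the dissolved compound quantified by HPLC. The HPLC setup has a lower detection limit.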

Series [2] can be described thus: Half life in rat liver microsomes by HPLC analysis in presence of NADPH. The series is classed as ADME. An outline of the steps:
(§2)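 Male mouse or rat liver microsomes. Each run was done in triplicate, with a matching control that had no cofactor added. Samples were taken at set times, and the remaining non-degraded compound was quantified by analytical HPLC peak area. Half-life was calculated from linear plots.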

The next series deals with MDA-MB-231. Nature of the series: Cytotoxicity against human MDA-MB-231 cells assessed as reduction in cell viability after 72 hrs by celltiter Glo assay. The series is classed as functional, cell-based. The conditions noted are these: MDA-MB-231, 72 h. An outline of the steps:
as §1

A short description of series [3]: Half life in mouse liver microsomes by HPLC analysis in presence of NADPH. In kind it is ADME. An outline of the steps: as §2
Another series relates to HeLa. Nature of the series: Cytotoxicity against human HeLa cells assessed as reduction in cell viability after 24 hrs by MTT assay. The series is classed as functional, cell-based.
The nature of series [4]: Cytotoxicity against human SCC114 cells assessed as reduction in cell viability after 24 hrs by MTT assay. The settings on record: SCC114, 24 h. The series is classed as functional, cell-based.
A further series relates to Liver microsome. Nature of the series: Drug metabolism in rat liver microsomes assessed as position 4/6 CH3 cleavage by LC-MS analysis. The series is classed as ADME.
A further series relates to Liver. Description: Drug metabolism in mouse liver microsomes assessed as position 4/6 CH3 cleavage by LC-MS analysis. In kind it is ADME.

For the molecule `COc1cc(OC(F)F)c2c(c1Cl)O[C@]1(C2=O)C(OCc2ccccc2)=CC(=O)C[C@H]1C`, the IC50 in the series on U2OS worked out at 14.3 µM; with MDA-MB-231, 11.8 µM. For the same molecule, the solubility thermodynamic at 12 h in [1] was less than 0.3 µg/mL. In addition, the half-life in [2] was determined as 26 min; in series [3], 11 min.
Consider `COC1=CC(=O)C[C@@H](C)[C@]12Oc1c(Cl)c(OC)cc(OC)c1C2=O` [GRISEOFULVIN], for which the IC50 in the series on HeLa amounted to 75 µM; in series [4], 35 µM; with U2OS, 22.4 µM; with MDA-MB-231, 25.3 µM. Besides, the solubility thermodynamic at 12 h in [1] came out at 7.7 µg/mL (≈ 21.8 µM). The half-life in series [2] was determined as 58 min; in [3], 37 min.
`COc1cc(OC)c2c(c1Cl)O[C@]1(C2=O)C(OCc2ccccc2)=C/C(=N\O)C[C@H]1C`: the results for the IC50 in the series with U2OS and in the series with MDA-MB-231 were 1.61 µM and 1.29 µM, respectively. Besides, in series [1], the solubility thermodynamic at 12 h is 3 µg/mL (≈ 6.76 µM). For the same molecule, the half-life was 57 min in series [2] and 45 min in series [3].
For `[2H]C([2H])([2H])OC1=CC(=O)C[C@@H](C)[C@]12Oc1c(Cl)c(OC)cc(OC)c1C2=O`, the Drug metabolism entry with Liver microsome and with Liver was “metabolite_detected” each time.
In the case of `COc1cc(OC)c2c(c1Cl)O[C@]1(C2=O)C(OCc2ccccc2)=CC(=O)C[C@H]1C`, the values for the IC50 in the series on U2OS and in the series with MDA-MB-231 were 1.45 µM and 1.62 µM, respectively. Further, in [1], the solubility thermodynamic at 12 h came to 0.3 µg/mL (≈ 0.7 µM). For the same molecule, the figures for the half-life in series [2] and in series [3] were 60 min and 27 min, respectively.
The like results for `COc1cc(OC(F)F)c(Cl)c2c1C(=O)[C@@]1(O2)C(OCc2ccccc2)=CC(=O)C[C@H]1C` were, in that order, 5.56 µM, 5.34 µM, less than 0.3 µg/mL, 53 min and 31 min.
In the case of `COc1cc(OC)c2c(c1Cl)O[C@]1(C2=O)C(OCc2ccccc2)=C/C(=N\OCC(=O)O)C[C@H]1C`, the IC50 is 14.1 µM in the series on U2OS and 10.1 µM in the series with MDA-MB-231. The solubility thermodynamic at 12 h in series [1] is more than 1000 µg/mL. In addition, the results for the half-life in series [2] and in [3] were 449 min and 339 min, respectively.
